From ChEMBL document CHEMBL1131523 (J Med Chem, 1998)
Peptide text beside a SMILES is read from it.

How the values were obtained:
[1] = (§1) Partition coefficient (logD3.0); format: physicochemical; settings: octanol/water, pH 3
[2] = Partition coefficient (logD6.8); settings: octanol/water, pH 6.8
[3] = as §1; settings: octanol/water, pH 3
[4] = Partition coefficient (logD9.4); settings: octanol/water, pH 9.4
[5] = Partition coefficient (logD1.5); settings: octanol/water, pH 1.5
[6] = Pharmacokinetic parameter :drug bound to plasma was reported; format: ADME, cell-free
[7] = Pharmacokinetic parameter :volume apparent of distribution was reported; format: ADME, organism-based; settings: in vivo
[8] = Pharmacokinetic parameter :half life in humans was reported; format: ADME, organism-based; settings: human, in vivo; read-out: T1/2 beta (converted)
[9] = Lipophilicity parameter log Pdod N; format: physicochemical; settings: dodecane/water
[10] = Partition coefficient between dodecane and water (logDdod7.4); format: physicochemical; settings: pH 7.4
[11] = (§2) Partition coefficient (logD7.4); format: physicochemical; settings: octanol/water, pH 7.4
[12] = Lipophilicity parameter log Poct N; settings: octanol/water
[13] = compound was evaluated for rate constant of transfer (log K1) at pH 1.0; format: ADME
Summary of the method: (§3)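 Transfer rate constants were measured in a triphasic water/octanol/water system (Kochi's flask). Compound in 40 mL of 0.06 mol L-1 phosphate buffer sat in compartment A, and 40 mL of the same buffer at the same pH sat in compartment B. 80 mL octanol was layered over both compartments.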

[14] = compound was evaluated for reverse occurs for the rate constant(log K-1) at pH 1.0; format: ADME; settings: buffer; summary of the method: as §3
[15] = compound was evaluated for reverse occurs for the rate constant(log K-1) at pH 4.6; format: ADME; settings: buffer; summary of the method: as §3
[16] = compound was evaluated for rate constant of transfer (log K1) at pH 8.8; format: ADME; summary of the method: as §3
[17] = Partition coefficient (logD4.6); format: physicochemical; settings: octanol/water, pH 4.6
Summary of the method: (§4)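 log D measured in n-octanol/aqueous phosphate buffer (0.02 mol L-1) by centrifugal partition chromatography in a multilayer coil separator–extractor at room temperature. UV detection was at the pH-dependent λmax. log D was computed from solute and solvent-front retention times, flow rate and column capacity. t0 came from K2Cr2O7 (pH > 4.5), CoCl2 (acidic pH) or biphenyl.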

[18] = compound was evaluated for rate constant of transfer (log K1) at pH 4.6; format: ADME; summary of the method: as §3
[19] = compound was evaluated for reverse occurs for the rate constant(log K-1) at pH 8.8; format: ADME; settings: buffer; summary of the method: as §3
[20] = compound was evaluated for reverse occurs for the rate constant(log K-1) at pH 7.4; format: ADME; settings: buffer; summary of the method: as §3
[21] = compound was evaluated for rate constant of transfer (log K1) at pH 7.4; format: ADME; summary of the method: as §3
[22] = compound were evaluated for rate constant of transfer (log K1) at pH 7.4; format: ADME; summary of the method: as §3
[23] = compound was evaluated for rate constant of transfer (log K1) at pH 3.0; format: ADME; summary of the method: as §3
[24] = Partition coefficient (logD1.0); format: physicochemical; settings: octanol/water, pH 1; summary of the method: as §4
[25] = as §2; format: physicochemical; settings: octanol/water, pH 7.4; summary of the method: as §4; remark: listed apart in the source
[26] = compound was evaluated for reverse occurs for the rate constant(log K-1) at pH 3.0; format: ADME; settings: buffer; summary of the method: as §3
[27] = compound was evaluated for saturable association constant (nKa) of isolated serum protein LDL
[28] = compound was evaluated for saturable association constant (nKa) of isolated serum protein VLDL

Row | Structure (SMILES) | logD ([1]; read-out: logD) | B [6] [%] | Vd [7] [L/kg] | Log K-1 [20] | Log K1 [21] | also measured
1 | Cc1ccc(/C(=C\CN2CCCC2)c2cccc(/C=C/C(=O)O)n2)cc1 [ACRIVASTINE] | 0.86 | – | – | – | – | logD [2]: -0.03; logD [3]: -0.48; logD [4]: 0.24; logD [5]: -0.93
2 | CC(C)(C(=O)O)c1ccc(C(O)CCCN2CCC(C(O)(c3ccccc3)c3ccccc3)CC2)cc1 (stereo unspecified) [FEXOFENADINE] | – | 65 | – | – | – | –
3 | CC(C)(C(=O)O)c1ccc(C(=O)CCCN2CCC(OC(c3ccccc3)c3ccccc3)CC2)cc1 [CAREBASTINE] | – | 98 | 2.4 | – | – | half-life [8]: 16 h
4 | OCCOCCN1CCN(C(c2ccccc2)c2ccc(Cl)cc2)CC1 (stereo unspecified) [HYDROXYZINE] | – | – | 30.5 | – | – | Log Pdod N [9]: 1.25; half-life [8]: 20 h; logD [10]: 0.9; logD [11]: 3.1; logP [12]: 3.5
5 | CC(C)C[C@H](N)C(=O)N[C@@H](Cc1ccccc1)C(=O)O (H-Leu-Phe-OH) | – | – | – | -1.77 | -2.55 | –
6 | Cc1ccc(/C(=C\CN2CCCC2)c2ccccn2)cc1 [TRIPROLIDINE] | – | 90 | 8.7 | – | – | half-life [8]: 30 h
7 | CNCc1ccccc1 [N-BENZYLMETHYLAMINE] | 0.86 | – | – | -1.94 | -0.78 | –
8 | CN1CCCC(n2nc(Cc3ccc(Cl)cc3)c3ccccc3c2=O)CC1 (stereo unspecified) [AZELASTINE] | – | – | 14.5 | – | – | half-life [8]: 25 h
9 | CCOC(=O)N1CCC(=C2c3ccc(Cl)cc3CCc3cccnc32)CC1 [LORATADINE] | – | 97 | – | – | – | –
10 | CC(C)(C)c1ccc(C(O)CCCN2CCC(C(O)(c3ccccc3)c3ccccc3)CC2)cc1 (stereo unspecified) [TERFENADINE] | – | 98 | 2.9 | – | – | half-life [8]: 23 h
11 | O=C(O)COCCN1CCN(C(c2ccccc2)c2ccc(Cl)cc2)CC1 (stereo unspecified) [CETIRIZINE] | – | – | – | – | – | nKa [27]: 2.21 M/M; nKa [28]: 289 M/M
12 | N[C@@H](Cc1c[nH]c2ccccc12)C(=O)N[C@@H](Cc1ccc(O)cc1)C(=O)O (H-Trp-Tyr-OH) | -1.38 | – | – | -1.72 | -2.73 | –
13 | c1ccncc1 [PYRIDINE] | – | – | – | -1.7 | -0.83 | –
14 | Oc1ccccc1 [PHENOL] | 1.54 | – | – | -2.5 | -0.68 | –
15 | COc1ccc(CCN2CCC(Nc3nc4ccccc4n3Cc3ccc(F)cc3)CC2)cc1 [ASTEMIZOLE] | – | 96 | 48 | – | – | half-life [8]: 26 h

Now from value to compound, other results behind:

Row | logD ([1]; read-out: logD) | B [6] [%] | Vd [7] [L/kg] | Log K-1 [20] | Log K1 [21] | Structure (SMILES) | also measured
16 | 0.07 | – | – | – | – | COC1=C(C(=O)Nc2ccccn2)N(C)S(=O)(=O)c2ccccc21 | Log K1 [13]: -1.32; Log K-1 [14]: -1.69
17 | 1.03 | – | – | – | – | CC(CCc1ccccc1)NCC(O)c1ccc(O)c(C(N)=O)c1 (stereo unspecified) [LABETALOL] | Log K-1 [15]: -1.58; Log K1 [16]: -0.89; logD [17]: -0.8; Log K1 [18]: -2.07; Log K-1 [19]: -2.22
18 | -1.02 | – | – | -1.57 | – | N[C@@H](Cc1ccccc1)C(=O)N[C@@H](Cc1ccccc1)C(=O)O (H-Phe-Phe-OH) | Log K1 [22]: -2.29
19 | – | 72 | 5.9 | – | – | CN(C)CCC(c1ccc(Cl)cc1)c1ccccn1 (stereo unspecified) [CHLORPHENIRAMINE] | –
20 | -0.52 | – | – | -1.74 | -1.94 | N[C@@H](Cc1c[nH]c2ccccc12)C(=O)N[C@@H](Cc1ccccc1)C(=O)O (H-Trp-Phe-OH) | –
21 | 1.43 | – | – | -1.75 | -1.53 | CN1C(C(=O)Nc2ccccn2)=C(O)c2ccccc2S1(=O)=O [PIROXICAM] | Log K1 [13]: -1; Log K-1 [14]: -1.93; Log K1 [23]: -0.69; logD [24]: 0.63; logD [25]: -0.08; Log K-1 [26]: -2.42
22 | 0.14 | – | – | -1.73 | -1.22 | CN(C(=O)C1=C(O)c2ccccc2S(=O)(=O)N1C)c1ccccn1 | Log K1 [13]: -1.51; Log K-1 [14]: -1.69; logD [1]: 0.14; Log K1 [23]: -1.19; logD [24]: -0.12; Log K-1 [26]: -1.63
23 | – | 72 | 10 | – | – | CN(C)CCC(c1ccc(Br)cc1)c1ccccn1 (stereo unspecified) [BROMPHENIRAMINE] | half-life [8]: 24.9 h
24 | – | 98 | – | – | – | CN(C)CCOC(c1ccccc1)c1ccccc1 [DIPHENHYDRAMINE] | –
